According to ChEMBL document CHEMBL1926543, “Unprecedented synthesis, in vitro and in vivo anti-cancer evaluation of novel triazolonaphthalimide derivatives” (Eur J Med Chem, 2012):

Tests used:
[1] = tested on: HepG2; test: Cytotoxicity against human HepG2 after 72 hrs by MTT assay; type: functional, cell-based; settings: HepG2, 72 h
Procedure, shortened: (§1)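 Cells seeded at 3.5 × 10⁴ cells/mL and pre-incubated 24 h at 37 °C, 5% CO₂; compounds diluted in DMSO and added for a further 72 h, with DMSO (final 0.5%) as control. Surviving cells measured by MTT, OD read at 492/620 nm; IC50 as mean of triplicate experiments.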

[2] = Cytotoxicity against human U87MG cells after 72 hrs by MTT assay; type: functional, cell-based, U-87MG ATCC; settings: U-87 MG; procedure, shortened: as §1
[3] = tested on: SK-OV-3; test: Cytotoxicity against human SKOV3 cells after 72 hrs by MTT assay; type: functional, cell-based; settings: SK-OV-3, 72 h; procedure, shortened: as §1
[4] = tested on: Mus musculus; test: Toxicity in mouse S180 cells xenografted ICR mouse assessed as mortality at 15 to 30 mg/kg, ip qd for 7 days; type: organism-based, CCRF S-180; set-up: dose 15-30 mg/kg, route intraperitoneal; settings: in vivo, 168 h
Procedure, shortened: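 S-180 sarcoma cells implanted into ICR mice (3 × 10⁶ cells/animal for this batch), ten animals per group allocated by weight. Drug dissolved in 0.9% saline (stock 0.75–3 mg/mL) and given intraperitoneally once daily for seven consecutive days at 7.5, 15 or 30 mg/kg; saline-only model group. Body weight recorded every two days; tumors excised and weighed 24 h after last injection.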

[5] = tested on: HCT-116; test: Cytotoxicity against human HCT116 cells after 72 hrs by MTT assay; type: functional, cell-based; settings: HCT-116, 72 h; procedure, shortened: as §1
[6] = tested on: PC-3; test: Cytotoxicity against human PC3 cells after 72 hrs by MTT assay; type: functional, cell-based; settings: PC-3, 72 h; procedure, shortened: as §1
[7] = Cytotoxicity against human L02 cells after 72 hrs by MTT assay; type: cell-based; settings: L02, 72 h; procedure, shortened: as §1
[8] = Cytotoxicity against human HK2 cells after 72 hrs by MTT assay; type: cell-based; settings: HK-2, 72 h; procedure, shortened: as §1
[9] = tested on: CCRF S-180; test: Antitumor activity against mouse S180 cells xenografted in ICR mouse assessed as tumor growth suppression at 7.5 mg/kg, ip qd for 7 days measured on day 8; type: functional; settings: route intraperitoneal
Procedure, shortened: (§2)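 S-180 sarcoma cells implanted in ICR mice (2.5 × 10⁶ or 3 × 10⁶ cells/animal, depending on batch); ten animals per group, allocated by body weight. Dosed intraperitoneally once daily for seven consecutive days in 0.9% physiological saline; saline-only model group and amonafide 30 mg/kg positive control. Body weights recorded every two days; tumours excised and weighed 24 h after last injection; suppression relative to control group.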

[10] = tested on: CCRF S-180; test: Antitumor activity against mouse S180 cells xenografted in ICR mouse assessed as tumor growth suppression at 30 mg/kg, ip qd for 7 days measured on day 8 relative to control; type: functional; settings: route intraperitoneal; procedure, shortened: as §2
[11] = tested on: CCRF S-180; test: Antitumor activity against mouse S180 cells xenografted in ICR mouse assessed as tumor growth suppression at 45 mg/kg, ip qd for 7 days measured on day 8 relative to control; type: functional; settings: route intraperitoneal; procedure, shortened: as §2
[12] = tested on: CCRF S-180; test: Antitumor activity against mouse S180 cells xenografted in ip dosed ICR mouse assessed as tumor growth suppression administered qd for 7 days measured on day 8; type: functional, organism-based; procedure, shortened: as §2
[13] = tested on: CCRF S-180; test: Antitumor activity against mouse S180 cells xenografted in ICR mouse assessed as tumor growth suppression at 60 mg/kg, ip qd for 7 days measured on day 8 relative to control; type: functional; settings: route intraperitoneal; procedure, shortened: as §2

CN(C)CCN1C(=O)c2cccc3c2c(cc2nnn(C)c23)C1=O
IC50 [1]: 680 nM
IC50 [2]: 450 nM
IC50 [3]: 1170 nM
Activity [4]: Toxic
IC50 [5]: 650 nM
IC50 [6]: 1580 nM
IC50 [7]: 1770 nM
IC50 [8]: 990 nM
Activity [9]: 26.25%

CN(C)CCCN1C(=O)c2cccc3c2c(cc2nnn(CCO)c23)C1=O
IC50 [1]: 5210 nM
IC50 [2]: 4310 nM
IC50 [3]: 9640 nM
IC50 [5]: 7730 nM
IC50 [6]: 25000 nM

CN(C)CCN1C(=O)c2cccc3c2c(cc2nnn(CCN(C)C)c23)C1=O
IC50 [1]: 170 nM
IC50 [2]: 130 nM
IC50 [3]: 350 nM
IC50 [5]: 190 nM
IC50 [6]: 730 nM

CCCCn1nnc2cc3c4c(cccc4c21)C(=O)N(CCCN(C)C)C3=O
IC50 [1]: 5770 nM
IC50 [2]: 6320 nM
IC50 [3]: 8930 nM
IC50 [5]: 6340 nM
IC50 [6]: 15500 nM

CN(C)CCN1C(=O)c2cccc3c2c(cc2nnn(CCO)c23)C1=O
IC50 [1]: 1070 nM
IC50 [2]: 1220 nM
IC50 [3]: 2530 nM
IC50 [5]: 1420 nM
IC50 [6]: 4290 nM

Cn1nnc2cc3c4c(cccc4c21)C(=O)N(CC[N+](C)(C)[O-])C3=O
Activity [10]: 4.83%
IC50 [1]: > 10000 nM
Activity [11]: 46.18%
IC50 [2]: > 10000 nM
IC50 [3]: > 10000 nM
Activity [12]: Dose-dependent effect
IC50 [5]: > 10000 nM
Activity [13]: 62.74%
IC50 [6]: > 10000 nM
IC50 [7]: 142000 nM
IC50 [8]: 108000 nM

CN(C)CCCn1nnc2cc3c4c(cccc4c21)C(=O)N(CCN(C)C)C3=O
IC50 [1]: 180 nM
IC50 [2]: 140 nM
IC50 [3]: 400 nM
IC50 [5]: 150 nM
IC50 [6]: 710 nM

CN(C)CCCN1C(=O)c2cccc3c2c(cc2nnn(CCCN(C)C)c23)C1=O
IC50 [1]: 290 nM
IC50 [2]: 300 nM
IC50 [3]: 460 nM
IC50 [5]: 350 nM
IC50 [6]: 1200 nM

CN(C)CCN1C(=O)c2cccc3cc(N)cc(c23)C1=O [AMONAFIDE]
IC50 [1]: 1410 nM
IC50 [2]: 2800 nM
IC50 [3]: 8830 nM
IC50 [5]: 4550 nM
IC50 [6]: 8050 nM

CCCCn1nnc2cc3c4c(cccc4c21)C(=O)N(CCN(C)C)C3=O
IC50 [1]: 1010 nM
IC50 [2]: 1460 nM
IC50 [3]: 2550 nM
IC50 [5]: 1820 nM
IC50 [6]: 4770 nM

CN(C)CCN1C(=O)c2cccc3cc(Nc4ccc([N+](=O)[O-])cc4)cc(c23)C1=O
IC50 [1]: 410 nM
IC50 [2]: 620 nM
IC50 [3]: 1320 nM
IC50 [5]: 620 nM
IC50 [6]: 410 nM

CN(C)CCCN1C(=O)c2cccc3c2c(cc2nnn(CCN(C)C)c23)C1=O
IC50 [1]: 780 nM
IC50 [2]: 370 nM
IC50 [3]: 640 nM
IC50 [5]: 390 nM
IC50 [6]: 3280 nM

COc1ccc(Nc2cc3c4c(cccc4c2)C(=O)N(CCN(C)C)C3=O)cc1
IC50 [1]: 900 nM
IC50 [2]: 2520 nM
IC50 [3]: 2340 nM
IC50 [5]: 1240 nM
IC50 [6]: 1620 nM

CN(C)CCCN1C(=O)c2cccc3c2c(cc2nnn(C)c23)C1=O
IC50 [1]: 970 nM
IC50 [2]: 1140 nM
IC50 [3]: 2000 nM
IC50 [5]: 1350 nM
IC50 [6]: 3210 nM
